Measurements from ChEMBL document CHEMBL3877339, “Efficient Semisynthesis of (-)-Pseudoirroratin A from (-)-Flexicaulin A and Assessment of Their Antitumor Activities” (ACS Med Chem Lett, 2017).
Active and inactive are the calls of the source. The rule behind the calls is not given here.

Legend:
HCT-116 [1] = assay: Antiproliferative activity against human HCT116 cells at 2.5 ug/ml by light microscopic method; type: functional, cell-based
Outline: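 HCT-116 cells grown at relatively high density, untreated or compound-treated, then viewed by light microscopy at 10× magnification.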

[2] = (§1) Cytotoxicity against human HT-29 cells assessed as reduction in cell viability after 48 hrs by MTT assay; type: functional, cell-based; conditions: HT-29, 48 h
Outline: (§2)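 MTT viability assay over a compound concentration series in colorectal carcinoma cells; IC50 taken from dose–response curves. Mean ± SD of three separate experiments.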

HT-29 = assay: as §1; type: functional, cell-based; outline: as §2
Mus musculus = assay: Toxicity in BALB/c mouse xenografted with human HCT116 cells assessed as change in body weight at 20 mg/kg, ip administered every other day for 14 days; type: organism-based, HCT-116; conditions: in vivo, 336 h
[3] = (§3) Cytotoxicity against human HCT116 cells assessed as reduction in cell viability after 48 hrs by MTT assay; type: functional, cell-based; conditions: HCT-116, 48 h; outline: as §2
HCT-116 [4] = assay: as §3; type: functional, cell-based; outline: as §2
HCT-116 [5] = assay: Induction of apoptosis in human HCT116 cells cytoplasmic extract assessed as increase in cleaved caspase-3 expression at 0.3125 to 2.5 ug/ml after 48 hrs by Western blot method; type: functional, cell-based
Outline: (§4)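 HCT-116 cells treated at 0–2.5 μg/mL, then split into cytoplasmic and nuclear extracts for Western blotting. The cytoplasmic fraction was probed for cleaved PARP, cleaved caspase-3, phospho-ERK and survivin, with α-tubulin as loading control. The nuclear fraction was probed for HDAC1, with histone H3 as loading control.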

HCT-116 [6] = assay: Antitumor activity against human HCT116 cells xenografted in BALB/c nude mouse assessed as inhibition of tumor volume at 20 mg/kg, ip administered every other day for 14 days; type: functional, organism-based
Outline: (§5)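 HCT-116 cells implanted subcutaneously in the flanks of nude mice. Compound given intraperitoneally at 20 mg/kg every other day for 14 days; controls got vehicle. Tumour volume measured per animal at set time points, and tumours excised at study end; mean ± SD, n = 10 per group.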

[7] = Downregulation of HDAC1 expression in human HCT116 cells nuclear extract at >0.625 ug/ml after 48 hrs by Western blot method; type: functional, cell-based; conditions: HCT-116; outline: as §4
HCT-116 [8] = assay: Induction of apoptosis in human HCT116 cells assessed as late apoptotic cells at 2 ug/ml after 48 hrs by Annexin V-FITC/propidium iodide staining based flow cytometry (reference value: 3.6%); type: functional
HCT-116 [9] = assay: Induction of apoptosis in human HCT116 cells cytoplasmic extract assessed as decrease in survivin expression at 0.3125 to 2.5 ug/ml after 48 hrs by Western blot method; type: functional, cell-based; outline: as §4
HCT-116 [10] = assay: Induction of apoptosis in human HCT116 cells cytoplasmic extract assessed as increase in cleaved PARP expression at 0.3125 to 2.5 ug/ml after 48 hrs by Western blot method; type: functional, cell-based; outline: as §4
HCT-116 [11] = assay: Induction of apoptosis in human HCT116 cells after 48 hrs by Annexin V-FITC/propidium iodide staining based flow cytometry; type: functional, cell-based
HCT-116 [12] = assay: Induction of apoptosis in human HCT116 cells assessed as early apoptotic cells at 1 ug/ml after 48 hrs by Annexin V-FITC/propidium iodide staining based flow cytometry (reference value: 3.7%); type: functional
HCT-116 [13] = assay: Increase in ERK phosphorylation in human HCT116 cells cytoplasmic extract at 0.3125 to 2.5 ug/ml after 48 hrs by Western blot method; type: cell-based; outline: as §4
HCT-116 [14] = assay: Induction of apoptosis in human HCT116 cells assessed as necrotic cells at 1 ug/ml after 48 hrs by Annexin V-FITC/propidium iodide staining based flow cytometry (reference value: 1.3%); type: functional
HCT-116 [15] = assay: Induction of apoptosis in human HCT116 cells assessed as necrotic cells at 2 ug/ml after 48 hrs by Annexin V-FITC/propidium iodide staining based flow cytometry (reference value: 1.3%); type: functional
HCT-116 [16] = assay: Induction of apoptosis in human HCT116 cells assessed as necrotic cells at 0.5 ug/ml after 48 hrs by Annexin V-FITC/propidium iodide staining based flow cytometry (reference value: 1.3%); type: functional
HCT-116 [17] = assay: Induction of apoptosis in human HCT116 cells assessed as late apoptotic cells at 0.5 ug/ml after 48 hrs by Annexin V-FITC/propidium iodide staining based flow cytometry (reference value: 3.6%); type: functional
HCT-116 [18] = assay: Induction of apoptosis in human HCT116 cells assessed as necrotic cells at 5 ug/ml after 48 hrs by Annexin V-FITC/propidium iodide staining based flow cytometry (reference value: 1.3%); type: functional
HCT-116 [19] = assay: Induction of apoptosis in human HCT116 cells assessed as early apoptotic cells at 0.5 ug/ml after 48 hrs by Annexin V-FITC/propidium iodide staining based flow cytometry (reference value: 3.7%); type: functional
HCT-116 [20] = assay: Induction of apoptosis in human HCT116 cells assessed as early apoptotic cells at 2 ug/ml after 48 hrs by Annexin V-FITC/propidium iodide staining based flow cytometry (reference value: 3.7%); type: functional
HCT-116 [21] = assay: Induction of apoptosis in human HCT116 cells assessed as necrotic cells at 10 ug/ml after 48 hrs by Annexin V-FITC/propidium iodide staining based flow cytometry (reference value: 1.3%); type: functional
HCT-116 [22] = assay: Induction of apoptosis in human HCT116 cells assessed as late apoptotic cells at 10 ug/ml after 48 hrs by Annexin V-FITC/propidium iodide staining based flow cytometry (reference value: 3.6%); type: functional
HCT-116 [23] = assay: Induction of apoptosis in human HCT116 cells assessed as early apoptotic cells at 5 ug/ml after 48 hrs by Annexin V-FITC/propidium iodide staining based flow cytometry (reference value: 3.7%); type: functional
HCT-116 [24] = assay: Antitumor activity against human HCT116 cells xenografted in BALB/c nude mouse assessed as inhibition of tumor weight at 20 mg/kg, ip administered every other day for 14 days; type: functional, organism-based; outline: as §5
HCT-116 [25] = assay: Induction of apoptosis in human HCT116 cells assessed as late apoptotic cells at 5 ug/ml after 48 hrs by Annexin V-FITC/propidium iodide staining based flow cytometry (reference value: 3.6%); type: functional
HCT-116 [26] = assay: Induction of apoptosis in human HCT116 cells assessed as early apoptotic cells at 10 ug/ml after 48 hrs by Annexin V-FITC/propidium iodide staining based flow cytometry (reference value: 3.7%); type: functional
HCT-116 [27] = assay: Induction of apoptosis in human HCT116 cells assessed as late apoptotic cells at 1 ug/ml after 48 hrs by Annexin V-FITC/propidium iodide staining based flow cytometry (reference value: 3.6%); type: functional

C=C1C(=O)[C@@]23[C@H](O)C[C@@H]4C(C)(C)CCC[C@@]4(COC(C)=O)[C@@H]2[C@@H](O)C[C@@H]1[C@H]3O [FLEXICANLIN A]
Activity (HCT-116 [1]): Active | IC50 [2]: 10.5 µM | Activity (HT-29): Dose-dependent effect | Activity (Mus musculus): Non-Toxic | IC50 [3]: 7.3 µM | Activity (HCT-116 [4]): Dose-dependent effect

C=C1C(=O)[C@]23[C@H](O)C[C@@H]4C(C)(C)CCC[C@]45CO[C@](O)(C[C@@H]1[C@H]2O)[C@@H]53 [PSEUDOIRRORATIN A]
Activity (HCT-116 [5]): Active | Activity (HCT-116 [6]): Active | Activity [7]: Active | Activity (HCT-116 [8]): 27.8% | Activity (HCT-116 [9]): Active | Activity (HCT-116 [10]): Active | Activity (HCT-116 [1]): Active | Activity (HCT-116 [11]): Dose-dependent effect | Activity (HCT-116 [12]): 10% | Activity (HCT-116 [13]): Active | IC50 [2]: 5.9 µM | Activity (HT-29): Dose-dependent effect | Activity (HCT-116 [14]): 11.1% | Activity (HCT-116 [15]): 14.7% | Activity (HCT-116 [16]): 3.1% | Activity (HCT-116 [17]): 5.3% | Activity (HCT-116 [18]): 21.1% | Activity (Mus musculus): Non-Toxic | IC50 [3]: 4.9 µM | Activity (HCT-116 [4]): Dose-dependent effect | Activity (HCT-116 [19]): 8.5% | Activity (HCT-116 [20]): 18.3% | Activity (HCT-116 [21]): 13.8% | Activity (HCT-116 [22]): 30.2% | Activity (HCT-116 [23]): 26.2% | Activity (HCT-116 [24]): Active | Activity (HCT-116 [25]): 24.7% | Activity (HCT-116 [26]): 33.9% | Activity (HCT-116 [27]): 17%
